A selection: hits, their analogues and other compounds. The true share with any hit is near 3.3%.
Jurkat viability = reduces viability or proliferation of Jurkat cells | Jurkat E6.1 viability, ATP luminescence, 48 h | inhibition, % at 4 µM | 56,000 tested, 1.2% active;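 active = inhibition above the mean inhibition of all tested compounds plus 3 SD, cut at about 28% in these data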
5HT1E antag = 5-HT1E (human) receptor antagonism; inhibition, % at 6 µM; CHO 5-HT1E Ga15 NFAT-bla reporter, FRET, antagonist; P28566; 65,000 tested, 0.99% active; AID 571;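 active = inhibition above a set limit, the mean inhibition across every tested compound plus 3 SD, cut at about 29% in these data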;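 also: signal is the 460 over 535 nm emission ratio of beta-lactamase substrate; 0% = agonist plus DMSO wells and 100% = wells without agonist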
HTR1A agonist = activates the human 5-HT1a serotonin receptor; CHO 5-HT1a Ga15 NFAT-bla reporter, FRET ratio; 0% basal, 100% maximal reference agonist; AID 567; activation, % at 10 µM; 65,000 tested, 0.56% active;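 active = activation above the screen-wide mean activation plus 3 SD, cut at about 19% in these data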;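 also: 0% = DMSO wells and 100% = 5-CT at EC100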
Target sequence (P08908 whole entry, looked up): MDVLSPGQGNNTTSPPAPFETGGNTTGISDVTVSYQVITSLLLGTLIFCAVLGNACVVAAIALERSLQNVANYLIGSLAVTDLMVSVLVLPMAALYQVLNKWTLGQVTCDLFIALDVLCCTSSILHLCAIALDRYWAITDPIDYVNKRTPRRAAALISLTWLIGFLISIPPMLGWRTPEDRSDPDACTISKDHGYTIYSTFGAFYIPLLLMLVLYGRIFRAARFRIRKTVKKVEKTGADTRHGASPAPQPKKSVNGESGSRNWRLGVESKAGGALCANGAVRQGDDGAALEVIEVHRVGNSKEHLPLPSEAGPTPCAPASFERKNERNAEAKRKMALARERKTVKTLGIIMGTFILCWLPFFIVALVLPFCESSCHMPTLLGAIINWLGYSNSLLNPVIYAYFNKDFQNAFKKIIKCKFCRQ
5-HT1A blocker = antagonists of human 5-HT1a serotonin receptor; P08908; CHO 5-HT1a Ga15 NFAT-bla reporter, antagonist mode; inhibition, % at 10 µM; 62,000 tested, 0.68% active; AID 612;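 active = inhibition above the mean of all tested compounds plus 3 SD, cut at about 43% in these data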;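 also: receptor stimulated by 5-CT agonist at 100 nM near EC80; beta-lactamase reporter measured by ratiometric fluorescence of a cleavable substrate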
HTR1E agonist = agonists of human 5-HT1E serotonin receptor | 65,000 tested, 0.69% active | CHO 5-HT1E Ga15 NFAT-bla reporter, FRET; 0% DMSO wells, 100% control agonist wells | P28566 | activation, % at 6 µM;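 active = activation above a set limit, the screen-wide mean activation plus 3 SD, cut at about 8.5% in these data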;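 also: 100% = positive control agonist at 1 µM giving full maximal response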
HEK293 NFkB inh = inhibitors of the PMA/ionomycin-induced NF-kB reporter in HEK293 cells; HEK-293 NF-kB luciferase reporter, luminescence; inhibition, % at 3 µM; 62,000 tested, 0.21% active;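 active = inhibition above the mean of all tested compounds plus 3 SD, cut at about 40% in these data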;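 also: 0% = stimulated DMSO wells and 100% = 10 µM reference inhibitor 5653914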
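System – HEK-293 cells with stable firefly luciferase reporter driven by four HIV NF-kB elements · Doses – one dose, 3 µM · Schedule – 1 h compound pre-incubation, 16 h PMA/ionomycin at 37 °C · Technique – luminescence from luciferase substrate reagent · Measure – percent inhibition normalized per plate to DMSO and reference-inhibitor controls · Replicates – tested once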
Active calls of the source: *.

How did Cc1ccc(OCCn2c(NC(=O)c3ccco3)nc3ccccc32)cc1 do in these assays?
Jurkat viability: 9.1; 5HT1E antag: 4.7; HTR1A agonist: -2.5; 5-HT1A blocker: 39.1; HTR1E agonist: 0.6; HEK293 NFkB inh: 4.4

What do the screens show for `O=C(O)c1ccccc1C(=O)N1CCN(c2cccc(Cl)c2)CC1`?
Jurkat viability: -10.9; 5HT1E antag: 0.8; HTR1A agonist: 3.9; 5-HT1A blocker: 21.1; HTR1E agonist: 45.0*; HEK293 NFkB inh: 2.5

Results for Cc1ccc2[nH]c3c(N4CCCCCC4)ncnc3c2c1 ?
5HT1E antag: 31.9*; HTR1A agonist: 1.9; HTR1E agonist: -0.4

How did Cn1c(-c2ccccc2)cc2c3no[n+]([O-])c3ccc21 do in these assays?
Jurkat viability: 78.0*; 5HT1E antag: 34.1*; HTR1A agonist: 2.4; 5-HT1A blocker: 44.5*; HTR1E agonist: -0.2; HEK293 NFkB inh: 17.8

How did COc1ccccc1N1CCN(CC(O)COc2cccc3ccccc23)CC1 (configuration not stated) do in these assays?
5HT1E antag: 28.4; HTR1A agonist: 1.0; HTR1E agonist: -0.3

What do the screens show for `Cc1nc(C)c(C(=O)Nc2ccc(Oc3ccccc3)cc2)o1`?
Jurkat viability: 29.5*; 5HT1E antag: 4.4; HTR1A agonist: 0.8; 5-HT1A blocker: -19.1; HTR1E agonist: 0.0; HEK293 NFkB inh: 19.6

How did CCC(C)(C)n1nnnc1C(CC(C)C)N1CCC(C(N)=O)CC1 (configuration not stated) do in these assays?
Jurkat viability: -6.6; 5HT1E antag: -20.2; HTR1A agonist: -0.2; 5-HT1A blocker: -10.6; HTR1E agonist: -0.4; HEK293 NFkB inh: -1.7

How did COc1ccc(CCNC(=O)C2CCCN(Cc3nc(-c4ccccc4C)oc3C)C2)cc1OC (configuration not stated) do in these assays?
Jurkat viability: -4.9; 5HT1E antag: -7.5; HTR1A agonist: 33.1*; 5-HT1A blocker: -3.4; HTR1E agonist: 0.4; HEK293 NFkB inh: -5.0

What do the screens show for `COc1ccc(C)cc1NC(=O)CN1CCN(S(=O)(=O)c2ccc(Br)cc2)CC1`?
Jurkat viability: -1.3; 5HT1E antag: 5.6; HTR1A agonist: 0.4; 5-HT1A blocker: -4.8; HTR1E agonist: 0.5; HEK293 NFkB inh: 7.5

Results for CCOC(=O)NC(NC(=O)OCC)C(=O)c1ccccc1 ?
Jurkat viability: 3.0; 5HT1E antag: -5.3; HTR1A agonist: -1.0; 5-HT1A blocker: 0.0; HTR1E agonist: 0.1; HEK293 NFkB inh: 3.8

How did O=C(NCc1cccs1)C1CCN(c2ccc(S(=O)(=O)N3CCOCC3)cc2Cl)CC1 do in these assays?
Jurkat viability: 91.1*; 5HT1E antag: 40.4*; HTR1A agonist: 0.7; 5-HT1A blocker: 27.4; HTR1E agonist: -0.2; HEK293 NFkB inh: 39.5

Results for COC(=O)N1CC(C)N(C(=O)OC)CC1C (configuration not stated) ?
Jurkat viability: -3.8; 5HT1E antag: -3.6; HTR1A agonist: 2.4; 5-HT1A blocker: -2.6; HTR1E agonist: 0.1; HEK293 NFkB inh: 9.0

Results for O=C(NCc1cccnc1)c1c[nH]c2cc3c(cc2c1=O)OCCO3 ?
Jurkat viability: 94.4*; 5HT1E antag: -4.2; HTR1A agonist: -0.4; 5-HT1A blocker: -9.9; HTR1E agonist: -0.1; HEK293 NFkB inh: 7.7

Results for CCCc1cc(C(=O)Nc2cc(Br)ccc2O)no1 ?
Jurkat viability: 46.3*; 5HT1E antag: -9.0; HTR1A agonist: -4.1; 5-HT1A blocker: 16.8; HTR1E agonist: 0.2; HEK293 NFkB inh: 1.5

How did Cc1ccc2[nH]c3c(N4CCN(Cc5ccccc5)CC4)ncnc3c2c1 do in these assays?
5HT1E antag: 21.3; HTR1A agonist: 2.0; HTR1E agonist: -0.4

What do the screens show for `COc1ccc(NC(=O)C2CCCN(S(=O)(=O)c3cccc4cccnc34)C2)c(OC)c1` (configuration not stated)?
Jurkat viability: 0.3; 5HT1E antag: -1.8; HTR1A agonist: -0.9; 5-HT1A blocker: -7.9; HTR1E agonist: -0.2; HEK293 NFkB inh: 9.1

How did CC(=O)c1cccc(NC(=O)CCNS(=O)(=O)c2cccc3nsnc23)c1 do in these assays?
5HT1E antag: 1.7; HTR1A agonist: -0.6; 5-HT1A blocker: 7.5; HTR1E agonist: -0.1; HEK293 NFkB inh: 18.3

How did Cc1cc(C)nc(SCc2nnc(SCC(=O)Nc3ccccc3C)n2Cc2ccco2)n1 do in these assays?
Jurkat viability: -2.5; 5HT1E antag: 7.7; HTR1A agonist: 2.3; 5-HT1A blocker: 5.3; HTR1E agonist: -0.3; HEK293 NFkB inh: 11.0

Results for O=C(Nc1ccc2c(c1)OCCO2)C1CCCN1S(=O)(=O)c1cccc2cccnc12 (configuration not stated) ?
Jurkat viability: 4.6; 5HT1E antag: 0.6; HTR1A agonist: 75.4*; 5-HT1A blocker: 4.7; HTR1E agonist: -0.6; HEK293 NFkB inh: -6.7

Results for Cc1onc(-c2ccccc2)c1C(=O)Nc1cccc(C#N)c1 ?
Jurkat viability: 2.8; 5HT1E antag: 4.7; HTR1A agonist: -1.9; 5-HT1A blocker: 15.2; HTR1E agonist: -0.6; HEK293 NFkB inh: 4.8

What do the screens show for `COc1cc(C)nc(N2CCC(C(=O)NC3CCCCC3)CC2)n1`?
5HT1E antag: -2.5; HTR1A agonist: 1.1; 5-HT1A blocker: 9.4; HTR1E agonist: -0.7; HEK293 NFkB inh: 13.2

Results for O=S(=O)(c1ccc(OCC(O)CN2CCc3ccccc3C2)cc1)N1CCOCC1 (configuration not stated) ?
Jurkat viability: 2.7; 5HT1E antag: -4.0; HTR1A agonist: -0.5; 5-HT1A blocker: -1.2; HTR1E agonist: -0.6; HEK293 NFkB inh: 7.8

What do the screens show for `COc1ccc(OC)c(C(=O)CN2C(=O)NC(C)(c3ccccc3)C2=O)c1` (configuration not stated)?
Jurkat viability: -2.7; 5HT1E antag: -2.0; HTR1A agonist: 161.0*; 5-HT1A blocker: -0.2; HTR1E agonist: 0.0; HEK293 NFkB inh: 13.5

How did CCn1c(SCC(=O)NCCc2ccc(F)cc2)nnc1-c1cccs1 do in these assays?
Jurkat viability: -4.3; 5HT1E antag: -24.8; HTR1A agonist: -3.5; 5-HT1A blocker: -7.3; HTR1E agonist: -0.9; HEK293 NFkB inh: 6.9

What do the screens show for `Cc1ccc(C(=O)NCC(=O)OCC(=O)c2c(N)n(C)c(=O)n(C)c2=O)s1`?
Jurkat viability: 0.4; 5HT1E antag: 6.9; HTR1A agonist: -2.0; 5-HT1A blocker: 1.3; HTR1E agonist: 0.4; HEK293 NFkB inh: 10.9

How did O=C(NCCN1CCCC1)c1cc(-c2ccncc2)nc2ccc(S(=O)(=O)N3CCOCC3)cc12 do in these assays?
Jurkat viability: -1.5; 5HT1E antag: -3.6; HTR1A agonist: -1.7; 5-HT1A blocker: -10.2; HTR1E agonist: -0.1; HEK293 NFkB inh: 10.2

What do the screens show for `Cn1c(-c2c(N)n(C3CCCC3)c3nc4ccccc4nc23)nc2ccccc21`?
Jurkat viability: 4.9; 5HT1E antag: 76.8*; HTR1A agonist: 5.5; 5-HT1A blocker: 77.0*; HTR1E agonist: -0.2; HEK293 NFkB inh: 4.3

How did O=C(CSc1n[nH]c(-c2ccco2)n1)N1c2ccccc2Sc2ccccc21 do in these assays?
Jurkat viability: 2.5; 5HT1E antag: 37.4*; HTR1A agonist: -1.1; 5-HT1A blocker: 30.1; HTR1E agonist: -1.4; HEK293 NFkB inh: 1.8
